{"data": "Published values pooled from the literature", "target": "Myosin light chain kinase family member 4 (MYLK4, Homo sapiens, UniProt Q86YV6)", "Sequence (Q86YV6 1-388, as in one of the studies)": "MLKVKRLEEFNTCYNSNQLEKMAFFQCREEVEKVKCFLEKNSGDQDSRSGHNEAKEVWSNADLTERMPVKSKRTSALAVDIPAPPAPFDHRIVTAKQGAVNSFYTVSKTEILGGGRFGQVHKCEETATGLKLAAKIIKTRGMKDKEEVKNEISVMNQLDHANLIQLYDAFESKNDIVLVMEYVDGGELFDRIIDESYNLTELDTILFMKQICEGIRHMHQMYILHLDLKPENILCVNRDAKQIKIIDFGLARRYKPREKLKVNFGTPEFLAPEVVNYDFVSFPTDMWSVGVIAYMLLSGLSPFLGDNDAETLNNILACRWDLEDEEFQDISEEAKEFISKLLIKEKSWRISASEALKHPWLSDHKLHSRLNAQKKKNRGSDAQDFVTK", "note": "Compare with care: the assays were run in different laboratories."}
{"Structure (SMILES)": "O=C(c1ccc(Nc2nccc(-c3cc4ccccc4s3)n2)cc1)N1CCC(N2CCCC2)CC1", "read-out": "binding", "technique": "competition with immobilised ligand", "concentration": "1 µM", "remaining binding [%]": 0.1}
{"Structure (SMILES)": "CN(C)c1nccc(-c2cnn3ncccc23)n1", "read-out": "binding", "concentration": "1 µM", "remaining binding [%]": 88}
{"Structure (SMILES)": "COc1ccc2c(c1)O[C@@H](c1ccc(OC)c(OC)c1)C[C@H]2NC(=O)C1(c2ccc3c(c2)OC(F)(F)O3)CC1", "read-out": "cell-free assay", "technique": "competition with immobilised ligand", "concentration": "1 µM", "remaining binding [%]": 97}
{"Structure (SMILES)": "N[C@@H]1CCN(c2nccc(-c3cnn4ncccc34)n2)C1", "read-out": "binding", "concentration": "1 µM", "remaining binding [%]": 100}
{"Structure (SMILES)": "O=C(Nc1c[nH]nc1C(=O)NC1CCNCC1)c1cc(F)cc(F)c1", "read-out": "binding", "technique": "competition with immobilised ligand", "concentration": "1 µM", "remaining binding [%]": 100}
{"Structure (SMILES)": "CNC(=O)Nc1ccc2c(c1)CC[C@@]21OC(=O)N(CC(=O)N(Cc2ccc(F)cc2)[C@@H](C)C(F)(F)F)C1=O", "read-out": "cell-free assay", "technique": "competition with immobilised ligand", "concentration": "1 µM", "remaining binding [%]": 70}
{"Structure (SMILES)": "c1cnn2ncc(-c3ccnc(N4CCC45COC5)n3)c2c1", "read-out": "binding", "concentration": "1 µM", "remaining binding [%]": 78}
{"Structure (SMILES)": "O=C(c1ccc(Nc2ncc(Cl)c(-c3ccc(Cl)s3)n2)cc1)N1CCC(N2CCCC2)CC1", "read-out": "binding", "technique": "competition with immobilised ligand", "concentration": "1 µM", "remaining binding [%]": 0}
{"Structure (SMILES)": "C[C@H](c1cccc(C#N)c1)n1cc(Cl)cc(C(N)=O)c1=N", "read-out": "cell-free assay", "technique": "competition with immobilised ligand", "concentration": "1 µM", "remaining binding [%]": 100}
{"Structure (SMILES)": "COc1cnc(Nc2cccc(S(N)(=O)=O)c2)nc1N1CCN(c2ccccc2)CC1", "read-out": "binding", "technique": "competition with immobilised ligand", "concentration": "1 µM", "remaining binding [%]": 100}
{"Structure (SMILES)": "C[C@@H]1CCN(c2nccc(-c3cnn4ncccc34)n2)C1", "read-out": "binding", "concentration": "1 µM", "remaining binding [%]": 100}
{"Structure (SMILES)": "FC(F)(F)Oc1cccc(-c2cnc3ccc(-c4ccncc4)nn23)c1", "read-out": "cell-free assay", "technique": "competition with immobilised ligand", "concentration": "5 µM", "remaining binding [%]": 0.35}
{"Structure (SMILES)": "COc1cccc(CNC(=O)c2nc3scc(COCc4ccc(C(=O)O)cc4)c3c(=O)[nH]2)c1", "read-out": "cell-free assay", "technique": "competition with immobilised ligand", "concentration": "1 µM", "remaining binding [%]": 100}
{"Structure (SMILES)": "CNC(=O)[C@@H]1CC[C@@H](n2c(-c3ccc4cnccc4c3)nc3ccc(C(=O)NCc4cccc(C(N)=O)c4)cc32)C1", "read-out": "binding", "technique": "competition with immobilised ligand", "concentration": "1 µM", "remaining binding [%]": 100}
{"Structure (SMILES)": "CN(CCCC(F)(F)F)c1nccc(-c2cnn3ncccc23)n1", "read-out": "binding", "concentration": "1 µM", "remaining binding [%]": 100}
{"Structure (SMILES)": "CCS(=O)(=O)c1cc2cc(C[C@@](O)(CC(C)(C)c3ccc(F)cc3C(N)=O)C(F)(F)F)[nH]c2cn1", "read-out": "cell-free assay", "technique": "competition with immobilised ligand", "concentration": "1 µM", "remaining binding [%]": 100}
{"Structure (SMILES)": "c1cncc(-c2cccc(Nc3nccc(NC4CCCCC4)n3)c2)c1", "read-out": "binding", "technique": "competition with immobilised ligand", "concentration": "10 µM", "remaining binding [%]": 51}
{"Structure (SMILES)": "CCC(=O)N[C@@H]1CC[C@H](C(=O)N(C)c2ccc(-c3nc4ccccc4o3)cc2)C1", "read-out": "cell-free assay", "technique": "competition with immobilised ligand", "concentration": "1 µM", "remaining binding [%]": 100}
{"Structure (SMILES)": "O=C(c1ccc(Nc2ncc(Cl)c(-c3cc4ccccc4s3)n2)cc1)N1CCC(N2CCCC2)CC1", "read-out": "binding", "technique": "competition with immobilised ligand", "concentration": "1 µM", "remaining binding [%]": 0.1}
